This note sets out measurements from ChEMBL document CHEMBL3616436, “Synthesis, cytotoxicity and antimicrobial activity of thiourea derivatives incorporating 3-(trifluoromethyl)phenyl moiety” (Eur J Med Chem, 2015).

Structures are written as SMILES. In brackets after ≈: the same amount, converted by molar mass. Activity calls are given as the source filed them. The rule behind the calls is not given here.

The target of assay [1] is T1, Topoisomerase IV (Staphylococcus aureus) (UniProt P0C1U9+P0C1S7). Briefly: Inhibition of decatenation activity of DNA topoisomerase 4 in hospital methicillin-resistant Staphylococcus aureus 522/11 using kDNA as substrate at 1 to 4 ug/ml after 1 hr using ethidium bromide staining by agarose gel electrophoresis. Format: protein-complex assay.
Assay [2] has as its target T1, Topoisomerase IV (Staphylococcus aureus). The assay is described as follows: Inhibition of decatenation activity of DNA topoisomerase 4 in Staphylococcus aureus ATCC 6538 using kDNA as substrate at 1 to 4 ug/ml […] using ethidium bromide staining by agarose gel electrophoresis. Format: protein-complex assay.
Assay [3] shares this target. The assay is described as follows: Inhibition of decatenation activity of DNA topoisomerase 4 in Staphylococcus aureus ATCC 29213 using kDNA as substrate at 1 to 4 ug/ml […] using ethidium bromide staining by agarose gel electrophoresis. Format: protein-complex assay.
Assay [4] has as its system Staphylococcus epidermidis. Briefly: Inhibition of biofilm formation in Staphylococcus epidermidis ATCC 12228 at 4 ug/ml after 24 hrs using MTT staining by spectrophotometer analysis. Format: functional. As to conditions: ATCC 12228, 24 h. An outline of the steps:
(§1)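 Methicillin-resistant hospital isolates or ATCC strains of S. epidermidis were grown overnight in tryptone soy broth with 0.5% glucose. Inoculum of 10^7 CFU/mL was mixed 1:1 with compound in TSB-glucose and incubated 24 h at 37 °C. Non-adherent cells were washed off with PBS, and wells were stained with MTT (0.5% in PBS) for 2 h at 37 °C. Stain was solubilized in DMSO/glycine buffer and read at A554. Inhibition is relative to drug-free control; quadruplicates.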

Assay [5] has as its target T2, DNA topoisomerase 4 (Staphylococcus epidermidis) (UniProt Q5HPI6+Q5HPI5). Briefly: Inhibition of decatenation activity of DNA topoisomerase 4 in hospital methicillin-resistant Staphylococcus epidermidis 23/04 using kDNA as substrate at 32 ug/ml after 1 hr using ethidium bromide staining by agarose gel electrophoresis. Type of assay: protein assay.
The subject of assay [6] is Staphylococcus epidermidis. Briefly: Inhibition of biofilm formation in Staphylococcus epidermidis 24/04 after 24 hrs using MTT staining by spectrophotometer analysis. Type of assay: functional, organism-based. As to conditions: 24/04, 24 h.
The target of assay [7] is T1, Topoisomerase IV (Staphylococcus aureus). The assay is described as follows: Inhibition of decatenation activity of DNA topoisomerase 4 in Staphylococcus aureus ATCC 25923 using kDNA as substrate at 1 to 4 ug/ml after 1 hr using ethidium bromide staining by agarose gel electrophoresis. Type of assay: protein-complex assay. An outline of the steps: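 Kit-supplied S. aureus topoisomerase IV, 1 U, with 200 ng kDNA in the supplied assay buffer. Reactions ran 30 min at 37 °C with compound at 1, 4 or 32 µg/ml. They were stopped with STEB and extracted with chloroform/isoamyl alcohol (24:1). Products were run on 1% agarose in TAE for 1 h at 120 V and visualised with ethidium bromide under UV. Controls were no-enzyme, no-compound and ±DMSO.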

The target is the same in assay [8]. The assay is described as follows: Inhibition of decatenation activity of DNA topoisomerase 4 in hospital methicillin-resistant Staphylococcus aureus 81/05 using kDNA as substrate at 32 ug/ml after 1 hr using ethidium bromide staining by agarose gel electrophoresis. Type of assay: protein-complex assay. An outline of the steps:
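Enzyme was S. aureus topoisomerase IV from a commercial decatenation kit, with kinetoplast DNA as substrate (1 U per 200 ng kDNA) in the supplied buffer. Compound was present at 1, 4 or 32 µg/ml, 30 min at 37 °C. Reactions were stopped with STEB and extracted with chloroform/isoamyl alcohol, then run on 1% agarose in TAE for 1 h at 120 V and stained with ethidium bromide. No-enzyme and DMSO controls were included.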

The test system of assay [9] is Staphylococcus epidermidis. Briefly: Inhibition of biofilm formation in Staphylococcus epidermidis 62/04 at 4 ug/ml after 24 hrs using MTT staining by spectrophotometer analysis. Format: functional. As to conditions: 62/04, 24 h. An outline of the steps: as §1
The subject of assay [10] is Staphylococcus epidermidis. The assay is described as follows: Inhibition of biofilm formation in Staphylococcus epidermidis […]/[…] after 24 hrs using MTT staining by spectrophotometer analysis. Type of assay: functional, organism-based. The settings on record: 16/04, 24 h.
A further assay relates to CCRF-CEM. The assay is described as follows: Cytotoxicity against human CCRF-CEM cells after 96 hrs by MTT assay. Format: functional. An outline of the steps: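 Leukaemia/lymphoma lines seeded at 1×10^5 cells/ml in RPMI-1640 with 10% FCS and penicillin/streptomycin; incubated with serial dilutions at 37°C, 5% CO2; viability by MTT after 96 h; value is concentration reducing proliferation by 50%, with untreated controls undergoing at least three rounds of multiplication.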
On the technique in general: Tetrazolium assays rely on reduction of a dye to a coloured formazan, in cell work by metabolically active cells.

In assay [11] the target is T2, DNA topoisomerase 4 (Staphylococcus epidermidis). The assay is described as follows: Inhibition of decatenation activity of DNA topoisomerase 4 in Staphylococcus epidermidis ATCC 12228 using kDNA as substrate at 32 ug/ml after 1 hr using ethidium bromide staining by agarose gel electrophoresis. Type of assay: protein assay.
Assay [12] shares this target. Briefly: Inhibition of decatenation activity of DNA topoisomerase 4 in hospital methicillin-resistant Staphylococcus epidermidis 76/04 using kDNA as substrate at 1 to 4 ug/ml after 1 hr using ethidium bromide staining by agarose gel electrophoresis. Type of assay: protein assay.
Assay [13] shares this target. Briefly: Inhibition of decatenation activity of DNA topoisomerase 4 in hospital methicillin-resistant Staphylococcus epidermidis 23/04 using kDNA as substrate at 1 to 4 ug/ml after 1 hr using ethidium bromide staining by agarose gel electrophoresis. Format: protein assay.
Assay [14] deals with T1, Topoisomerase IV (Staphylococcus aureus). The assay is described as follows: Inhibition of decatenation activity of DNA topoisomerase 4 in hospital methicillin-resistant Staphylococcus aureus 80/05 using kDNA as substrate at 32 ug/ml after 1 hr using ethidium bromide staining by agarose gel electrophoresis. Format: protein-complex assay.
The target of assay [15] is T2, DNA topoisomerase 4 (Staphylococcus epidermidis). Briefly: Inhibition of decatenation activity of DNA topoisomerase 4 in hospital methicillin-resistant Staphylococcus epidermidis 31/04 using kDNA as substrate at 32 ug/ml after 1 hr using ethidium bromide staining by agarose gel electrophoresis. Type of assay: protein assay.
In assay [16] the target is T1, Topoisomerase IV (Staphylococcus aureus). Briefly: Inhibition of decatenation activity of DNA topoisomerase 4 in hospital methicillin-resistant Staphylococcus aureus 573/11 using kDNA as substrate at 1 to 4 ug/ml after 1 hr using ethidium bromide staining by agarose gel electrophoresis. Format: protein-complex assay.
In assay [17] the test system is Staphylococcus epidermidis. Briefly: Inhibition of biofilm formation in Staphylococcus epidermidis ATCC 35984 at 4 ug/ml after 24 hrs using MTT staining by spectrophotometer analysis. The settings on record: ATCC 35984, 24 h. Format: functional. An outline of the steps:
as §1

Assay [18] has as its target T2, DNA topoisomerase 4 (Staphylococcus epidermidis). The assay is described as follows: Inhibition of decatenation activity of DNA topoisomerase 4 in Staphylococcus epidermidis ATCC 35984 using kDNA as substrate at 1 to 4 ug/ml after 1 hr using ethidium bromide staining by agarose gel electrophoresis. Type of assay: protein assay.
For assay [19] the target is unchanged. As to conditions: 16/04, at 1 to 4 µg/mL.
The test system of assay [20] is Staphylococcus epidermidis. Briefly: Inhibition of biofilm formation in Staphylococcus epidermidis ATCC 12228 after 24 hrs using MTT staining by spectrophotometer analysis. Type of assay: functional, organism-based. The settings on record: ATCC 12228, 24 h. An outline of the steps: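 Biofilm was grown for 24 h at 37 °C in TSB with 0.5% glucose from 10^7 CFU/mL inoculum, mixed 1:1 with compound. Final concentrations were 0.125–4 or 0.25–8 µg/ml. Wells were PBS-washed and MTT-stained for 2 h at 37 °C, solubilized in DMSO/glycine buffer and read at 554 nm. IC50 (50% inhibition of biofilm formation) was taken from the dose-response curve; quadruplicates.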

Assay [21] deals with T2, DNA topoisomerase 4 (Staphylococcus epidermidis). The assay is described as follows: Inhibition of decatenation activity of DNA topoisomerase 4 in hospital methicillin-resistant Staphylococcus epidermidis 151/04 using kDNA as substrate at 1 to 4 ug/ml after 1 hr using ethidium bromide staining by agarose gel electrophoresis. Format: protein assay.

One may read the inhibition as how much of the control response was suppressed. In general, IC50 refers to the concentration needed to halve the response being measured. Read a high IC50 as weaker potency. Usually CC50 stands for the concentration at which the toxic effect on the cells reaches its halfway point.

T2 sequence (Q5HPI5 whole entry, looked up): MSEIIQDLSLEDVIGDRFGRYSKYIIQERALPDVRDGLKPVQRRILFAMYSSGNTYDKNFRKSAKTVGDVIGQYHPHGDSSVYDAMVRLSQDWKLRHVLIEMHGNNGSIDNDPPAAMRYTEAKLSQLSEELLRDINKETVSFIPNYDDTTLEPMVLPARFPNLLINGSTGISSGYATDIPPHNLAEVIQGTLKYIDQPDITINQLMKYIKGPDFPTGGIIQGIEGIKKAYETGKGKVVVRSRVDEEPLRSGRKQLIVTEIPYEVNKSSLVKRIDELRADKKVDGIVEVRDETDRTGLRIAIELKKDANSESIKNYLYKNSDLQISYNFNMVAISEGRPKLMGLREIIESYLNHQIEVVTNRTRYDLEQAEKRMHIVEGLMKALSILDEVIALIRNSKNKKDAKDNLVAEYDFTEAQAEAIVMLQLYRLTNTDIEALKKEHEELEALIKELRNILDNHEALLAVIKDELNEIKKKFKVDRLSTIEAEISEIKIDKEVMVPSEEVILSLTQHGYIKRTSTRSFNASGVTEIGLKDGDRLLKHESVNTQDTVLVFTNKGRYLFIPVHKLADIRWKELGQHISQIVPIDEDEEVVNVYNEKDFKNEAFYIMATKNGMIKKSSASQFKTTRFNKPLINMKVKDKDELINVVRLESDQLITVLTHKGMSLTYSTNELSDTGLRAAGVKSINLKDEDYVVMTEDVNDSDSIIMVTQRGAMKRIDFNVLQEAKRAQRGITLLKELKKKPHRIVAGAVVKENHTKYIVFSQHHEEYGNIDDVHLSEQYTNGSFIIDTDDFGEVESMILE
T2 sequence (Q5HPI6 whole entry, looked up): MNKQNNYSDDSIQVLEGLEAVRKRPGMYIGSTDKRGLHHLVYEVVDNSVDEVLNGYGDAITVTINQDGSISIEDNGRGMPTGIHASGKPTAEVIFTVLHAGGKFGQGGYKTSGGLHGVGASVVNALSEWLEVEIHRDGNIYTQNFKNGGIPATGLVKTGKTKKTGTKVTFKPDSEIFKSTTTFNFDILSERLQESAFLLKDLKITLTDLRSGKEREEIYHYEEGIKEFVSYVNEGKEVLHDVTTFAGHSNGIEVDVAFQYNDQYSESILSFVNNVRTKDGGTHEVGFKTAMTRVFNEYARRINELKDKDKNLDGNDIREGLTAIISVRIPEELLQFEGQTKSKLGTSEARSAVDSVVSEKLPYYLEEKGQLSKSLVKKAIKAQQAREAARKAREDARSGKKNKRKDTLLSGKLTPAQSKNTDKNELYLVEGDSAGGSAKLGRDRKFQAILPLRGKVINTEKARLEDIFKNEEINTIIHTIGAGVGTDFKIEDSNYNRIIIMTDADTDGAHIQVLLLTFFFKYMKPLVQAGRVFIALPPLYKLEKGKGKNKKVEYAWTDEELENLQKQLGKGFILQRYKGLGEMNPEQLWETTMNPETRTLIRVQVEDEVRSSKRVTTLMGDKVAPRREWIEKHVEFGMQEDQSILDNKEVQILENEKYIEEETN

For `FC(F)(F)c1cccc(NC(=S)Nc2cccc(Br)c2)c1`, the inhibition entry in assay [1], in assay [2], in assay [3], in assay [5], in [7] and in assay [8] was “Active” in each case. The inhibition entry in assay [11], in assay [12], in [13], in [14], in assay [15] and in assay [16] was “Active” each time. In addition, the inhibition result in assay [18], in [19] and in assay [21] was “Active” throughout. The inhibition at 4 µg/mL was determined as 87% in [4], 84.8% in assay [9] and 46.8% in assay [17]. In addition, the IC50 in assay [6] came to 3.01 µg/mL (≈ 8.02 µM); in [10], 3.91 µg/mL (≈ 10.4 µM); in [20], 2.8 µg/mL (≈ 7.46 µM). In the assay on CCRF-CEM, this compound displayed a CC50 of 9.3 µM.
As to `FC(F)(F)c1cccc(NC(=S)Nc2ccc(Cl)cc2)c1`, the CC50 with CCRF-CEM was 12 µM.
As for `Fc1ccc(NC(=S)Nc2cccc(C(F)(F)F)c2)cc1Cl`, the inhibition entry in [1], in assay [2], in [3], in assay [5], in assay [7] and in [8] was “Active” each time. Also, the inhibition result in assay [11], in [12], in assay [13], in [14], in [15] and in assay [16] was “Active” each time. Further, the inhibition entry in assay [18], in [19] and in [21] was “Active” in each case. Moreover, the inhibition at 4 µg/mL in assay [4] worked out at 95.2%; in [9], 89.7%; in assay [17] it was 84%. The values for the IC50 in assay [6], in [10] and in assay [20] were 1.59 µg/mL (≈ 4.56 µM), 1.35 µg/mL (≈ 3.87 µM) and 1.62 µg/mL (≈ 4.65 µM), respectively. The same compound registered a CC50 with CCRF-CEM of 7 µM.
In turn, `FC(F)(F)c1cccc(NC(S)=Nc2ccc(Cl)c(Cl)c2)c1` had a CC50 in the assay on CCRF-CEM of 8 µM.
For the compound `O=C(O)c1cn(C2CC2)c2cc(N3CCNCC3)c(F)cc2c1=O` [CIPROFLOXACIN], the inhibition result in [1], in assay [2], in assay [3], in assay [5], in [7] and in [8] was “Active” each time. In addition, the inhibition result in assay [11], in [12], in assay [13], in assay [14], in [15] and in assay [16] was “Active” in each case. For the same compound, the inhibition entry in assay [18], in assay [19] and in [21] was “Active” each time. For the same compound, the inhibition at 4 µg/mL in assay [4] was found to be 21.3%; in assay [9] it was 59.9%; in assay [17], 45.4%. The IC50 in assay [6] is 12.9 µg/mL (≈ 39.1 µM); in assay [10], 6.81 µg/mL (≈ 20.6 µM); in assay [20], 7 µg/mL (≈ 21.1 µM).
